Source: ChEMBL document CHEMBL4118069, “Structure-activity relationship study and optimisation of 2-aminopyrrole-1-benzyl-4,5-diphenyl-1H-pyrrole-3-carbonitrile as a broad spectrum metallo-β-lactamase inhibitor” (Eur J Med Chem, 2017)
Values belong to the molecule of their own block, whether it stands above or below them.

Tests used:
Bacteria [1] = assay: Inhibition of bacterial IMP1 at 10 uM using CENTA as substrate by UV/Vis multi-plate spectrophotometric method relative to control
Bacteria [2] = assay: Competitive inhibition of bacterial IMP1 using CENTA as substrate by UV/Vis multi-plate spectrophotometric method
[3] = biological target: Metallo-beta-lactamase type 2 (Aeromonas hydrophila) (UniProt P26918); assay: Competitive inhibition of Aeromonas hydrophila recombinant CphA expressed in Escherichia coli BL21(DE3) using meropenem as substrate by UV/Vis multi-plate spectrophotometric method
Metallo-beta-lactamase type 2 (Aeromonas hydrophila), sequence (P26918 whole entry): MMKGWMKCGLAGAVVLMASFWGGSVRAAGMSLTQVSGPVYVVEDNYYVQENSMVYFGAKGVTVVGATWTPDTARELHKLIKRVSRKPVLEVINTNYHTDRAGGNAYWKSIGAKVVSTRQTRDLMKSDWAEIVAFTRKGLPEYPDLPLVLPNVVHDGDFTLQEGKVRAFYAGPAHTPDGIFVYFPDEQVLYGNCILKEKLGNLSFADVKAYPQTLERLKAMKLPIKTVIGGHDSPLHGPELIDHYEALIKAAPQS

[4] = biological target: Metallo-beta-lactamase type 2 (Aeromonas hydrophila) (UniProt P26918); assay: Uncompetitive inhibition of Aeromonas hydrophila recombinant CphA expressed in Escherichia coli BL21(DE3) using meropenem as substrate by UV/Vis multi-plate spectrophotometric method
[5] = biological target: T1, Metallo-beta-lactamase AIM-1 (Pseudomonas aeruginosa) (UniProt B5DCA0); assay: Competitive inhibition of Pseudomonas aeruginosa recombinant AIM1 expressed in Escherichia coli BL21(DE3) using cefuroxime as substrate by UV/Vis multi-plate spectrophotometric method
T1 sequence (whole entry): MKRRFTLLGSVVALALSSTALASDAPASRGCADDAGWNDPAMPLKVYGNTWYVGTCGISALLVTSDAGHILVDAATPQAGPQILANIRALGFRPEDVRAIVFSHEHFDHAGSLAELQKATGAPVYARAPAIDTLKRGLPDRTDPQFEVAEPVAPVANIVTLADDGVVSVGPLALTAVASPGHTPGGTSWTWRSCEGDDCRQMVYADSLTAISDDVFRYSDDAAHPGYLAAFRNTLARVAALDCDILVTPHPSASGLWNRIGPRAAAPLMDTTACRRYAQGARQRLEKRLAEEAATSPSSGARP

[6] = biological target: T1, Metallo-beta-lactamase AIM-1 (Pseudomonas aeruginosa); assay: Uncompetitive inhibition of Pseudomonas aeruginosa recombinant AIM1 expressed in Escherichia coli BL21(DE3) using cefuroxime as substrate by UV/Vis multi-plate spectrophotometric method
Bacteria [7] = assay: Inhibition of bacterial IMP1 expressed in Escherichia coli BL21(DE3) assessed as potentiation of meropenem-mediated antibacterial activity by measuring meropenem MIC at 30 uM after overnight incubation (reference value: 1 ug/ml)
Outline: (§1)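 Meropenem MICs (µg/mL) measured for E. coli BL21 cultures expressing IMP-1, CphA or AIM-1. Each strain was tested with no inhibitor (blank) and with the test compound at 30 µM. Change in sensitivity is expressed as the reduction of the meropenem MIC relative to the blank.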

[8] = biological target: Metallo-beta-lactamase type 2 (Aeromonas hydrophila) (UniProt P26918); assay: Inhibition of Aeromonas hydrophila CphA expressed in Escherichia coli BL21(DE3) assessed as potentiation of meropenem-mediated antibacterial activity by measuring meropenem MIC at 30 uM after overnight incubation (reference value: 1 ug/ml); outline: as §1
[9] = biological target: T1, Metallo-beta-lactamase AIM-1 (Pseudomonas aeruginosa); assay: Inhibition of Pseudomonas aeruginosa recombinant AIM1 expressed in Escherichia coli BL21(DE3) assessed as potentiation of meropenem-mediated antibacterial activity by measuring meropenem MIC at 30 uM after overnight incubation (reference value: 2 ug/ml); outline: as §1
Escherichia coli [10] = assay: Growth inhibition of Escherichia coli BL21(DE3) expressing Pseudomonas aeruginosa AIM1; type: organism-based; conditions: in vivo
Escherichia coli [11] = assay: Growth inhibition of Escherichia coli BL21(DE3) expressing Aeromonas hydrophila CphA; type: organism-based; conditions: in vivo
Escherichia coli [12] = assay: Growth inhibition of Escherichia coli BL21(DE3) expressing bacterial IMP1; type: organism-based; conditions: in vivo
Bacteria [13] = assay: Uncompetitive inhibition of bacterial IMP1 using CENTA as substrate by UV/Vis multi-plate spectrophotometric method
[14] = Drug metabolism assessed as bacterial IMP1-mediated N-(1-Benzyl-3-cyano-4,5-diphenyl-1H-pyrrol-2-yl)benzamide formation by ESI-MS method; type: ADME; conditions: bacteria
[15] = biological target: T1, Metallo-beta-lactamase AIM-1 (Pseudomonas aeruginosa); assay: Inhibition of Pseudomonas aeruginosa AIM1 expressed in Escherichia coli BL21(DE3) assessed as decrease in meropenem MIC at 30 uM after overnight incubation relative to control; outline: as §1
[16] = biological target: Metallo-beta-lactamase type 2 (Aeromonas hydrophila) (UniProt P26918); assay: Inhibition of Aeromonas hydrophila CphA expressed in Escherichia coli BL21(DE3) assessed as decrease in meropenem MIC at 30 uM after overnight incubation relative to control; outline: as §1
Bacteria [17] = assay: Inhibition of bacterial IMP1 expressed in Escherichia coli BL21(DE3) assessed as decrease in meropenem MIC at 30 uM after overnight incubation relative to control; outline: as §1

SMILES: CCCC(=O)N(C(=O)CCC)c1c(C#N)c(-c2ccccc2)c(-c2ccccc2)n1Cc1ccccc1
- inhibition (Bacteria [1]): 17.1%

SMILES: N#Cc1c(-c2ccccc2)c(-c2ccccc2)n(CCCc2ccccc2)c1N
- inhibition (Bacteria [1]): 4.1%

SMILES: CCCCCCCCCCCCCC(=O)N(C(=O)CCCCCCCCCCCCC)c1c(C#N)c(-c2ccccc2)c(-c2ccccc2)n1Cc1ccccc1
- inhibition (Bacteria [1]): 14.3%

SMILES: N#Cc1c(-c2ccccc2)c(-c2ccccc2)n(Cc2ccccc2)c1N(C(=O)c1ccccc1)C(=O)c1ccccc1
- inhibition (Bacteria [1]): 48%
- Kic (Bacteria [2]): 468 µM
- Kiuc (Bacteria [13]): 55 µM
- Drug metabolism [14]: Metabolite_Notdetected

SMILES: N#Cc1c(-c2ccccc2)c(-c2ccccc2)n(Cc2ccccc2)c1NC(=O)c1ccc([N+](=O)[O-])cc1
- inhibition (Bacteria [1]): 36.9%
- Kic (Bacteria [2]): 1.24 µM
- Kic [5]: 10.9 µM
- Kiuc [6]: 47 µM
- MIC (Bacteria [7]): 0.25 µg/mL
- MIC [8]: 0.75 µg/mL
- MIC [9]: 0.5 µg/mL
- growth inhibition (GI) (Escherichia coli [10]): Non-Toxic
- growth inhibition (GI) (Escherichia coli [11]): Non-Toxic
- growth inhibition (GI) (Escherichia coli [12]): Non-Toxic

SMILES: NC(=O)c1c(-c2ccccc2)c(-c2ccccc2)n(Cc2ccccc2)c1N
- inhibition (Bacteria [1]): 0%

SMILES: N#Cc1c(-c2ccccc2)c(-c2ccccc2)n(Cc2ccccc2)c1NC(=O)c1ccccc1
- inhibition (Bacteria [1]): 50.9%
- Kic (Bacteria [2]): 10.7 µM
- Kiuc (Bacteria [13]): 4.3 µM
- Kic [3]: 11 µM
- Kiuc [4]: 9 µM
- Kic [5]: 1.6 µM
- Kiuc [6]: 13 µM
- fold change (FC) [15]: 20
- fold change (FC) [16]: 40
- fold change (FC) (Bacteria [17]): 20
- growth inhibition (GI) (Escherichia coli [10]): Non-Toxic
- growth inhibition (GI) (Escherichia coli [11]): Non-Toxic
- growth inhibition (GI) (Escherichia coli [12]): Non-Toxic

SMILES: COc1ccc(Cn2c(N)c(C#N)c(-c3ccccc3)c2-c2ccccc2)cc1
- inhibition (Bacteria [1]): 20.1%

SMILES: Cc1cc(C)cc(C(=O)N(C(=O)c2cc(C)cc(C)c2)c2c(C#N)c(-c3ccccc3)c(-c3ccccc3)n2Cc2ccccc2)c1
- inhibition (Bacteria [1]): 13.3%

SMILES: N#Cc1c(-c2ccccc2)c(-c2ccccc2)n(-c2ccccc2)c1N
- inhibition (Bacteria [1]): 0%

SMILES: N#Cc1c(-c2ccccc2)c(-c2ccccc2)n(CCc2ccccc2)c1N
- inhibition (Bacteria [1]): 4.8%

SMILES: N#Cc1c(-c2ccccc2)c(-c2ccccc2)n(Cc2ccccc2)c1NC(=O)c1cccc([N+](=O)[O-])c1
- inhibition (Bacteria [1]): 48.7%
- Kic (Bacteria [2]): 23.7 µM
- Kiuc (Bacteria [13]): 3.3 µM

SMILES: Nc1c(-c2nnn[nH]2)c(-c2ccccc2)c(-c2ccccc2)n1Cc1ccccc1
- inhibition (Bacteria [1]): 8.7%

SMILES: CCCC(=O)Nc1c(C#N)c(-c2ccccc2)c(-c2ccccc2)n1Cc1ccccc1
- inhibition (Bacteria [1]): 21%

Now from value to molecule, other results behind:

- inhibition (Bacteria [1]): 16.1%
SMILES: CC(=O)Nc1c(C#N)c(-c2ccccc2)c(-c2ccccc2)n1Cc1ccccc1

- inhibition (Bacteria [1]): 23.3%
SMILES: N#Cc1c(-c2ccccc2)c(-c2ccccc2)n(Cc2ccccc2)c1NC(=O)C1CCCCC1

- inhibition (Bacteria [1]): 26%
- Kic (Bacteria [2]): 21 µM
- Kic [3]: 52 µM
- Kiuc [4]: 5.5 µM
- Kic [5]: 2.2 µM
- Kiuc [6]: 12.5 µM
- MIC (Bacteria [7]): 0.5 µg/mL
- MIC [8]: 0.047 µg/mL
- MIC [9]: 0.25 µg/mL
SMILES: N#Cc1c(-c2ccccc2)c(-c2ccccc2)n(Cc2ccccc2)c1N
- growth inhibition (GI) (Escherichia coli [10]): Non-Toxic
- growth inhibition (GI) (Escherichia coli [11]): Non-Toxic
- growth inhibition (GI) (Escherichia coli [12]): Non-Toxic

- inhibition (Bacteria [1]): 18.6%
SMILES: CC(=O)N(C(C)=O)c1c(C#N)c(-c2ccccc2)c(-c2ccccc2)n1Cc1ccccc1

- inhibition (Bacteria [1]): 12%
SMILES: N#Cc1c(N)[nH]c(-c2ccccc2)c1-c1ccccc1

- inhibition (Bacteria [1]): 44.3%
- Kiuc (Bacteria [13]): 1.52 µM
- Kic [3]: 872 µM
- Kiuc [4]: 161 µM
- MIC (Bacteria [7]): 0.5 µg/mL
- MIC [8]: 0.75 µg/mL
- MIC [9]: 0.75 µg/mL
SMILES: N#Cc1c(-c2ccccc2)c(-c2ccccc2)n(Cc2ccccc2)c1NC(=O)c1ccc(C(=O)c2ccccc2)cc1
- growth inhibition (GI) (Escherichia coli [10]): Non-Toxic
- growth inhibition (GI) (Escherichia coli [11]): Non-Toxic
- growth inhibition (GI) (Escherichia coli [12]): Non-Toxic

- inhibition (Bacteria [1]): 23.2%
SMILES: N#Cc1c(-c2ccco2)c(-c2ccco2)n(Cc2ccccc2)c1N

- inhibition (Bacteria [1]): 20.3%
SMILES: N#Cc1c(-c2ccccc2)c(-c2ccccc2)n(Cc2ccccc2)c1N1C(=O)c2ccccc2C1=O

- inhibition (Bacteria [1]): 32.3%
- Kic (Bacteria [2]): 20.2 µM
- Kiuc (Bacteria [13]): 7.8 µM
SMILES: Cc1cc(C)cc(C(=O)Nc2c(C#N)c(-c3ccccc3)c(-c3ccccc3)n2Cc2ccccc2)c1

- inhibition (Bacteria [1]): 8.7%
SMILES: N#Cc1c(-c2ccccc2)c(-c2ccccc2)n(CCCCc2ccccc2)c1N

- inhibition (Bacteria [1]): 20.2%
SMILES: N#Cc1c(-c2ccccc2)c(-c2ccccc2)n(Cc2ccccc2)c1N(C(=O)c1ccc([N+](=O)[O-])cc1)C(=O)c1ccc([N+](=O)[O-])cc1

- inhibition (Bacteria [1]): 2.3%
SMILES: Cc1c(C#N)c(N)n(Cc2ccccc2)c1C

- inhibition (Bacteria [1]): 8.2%
SMILES: CCCCCCCCCCCCCC(=O)Nc1c(C#N)c(-c2ccccc2)c(-c2ccccc2)n1Cc1ccccc1
